According to ChEMBL document CHEMBL5661979, “Pharmacological inhibition of BMK1 suppresses tumor growth through promyelocytic leukemia protein” (Cancer Cell, 2010):

Experiments:
[1] = biological target: Tyrosine-protein kinase Fer (Homo sapiens, UniProt P16591); experiment: Inhibition of FER in human HeLa cells lysate pre incubated for 15 mins followed by ATP acyl phosphate probe addition and measured after 10 mins by LC-MS/MS analysis; type: subcellular
[2] = biological target: Tyrosine-protein kinase CSK (Homo sapiens, UniProt P41240); experiment: Inhibition of CSK in human HeLa cells lysate pre incubated for 15 mins followed by ADP acyl phosphate probe addition and measured after 10 mins by LC-MS/MS analysis; type: subcellular
[3] = biological target: Dual specificity mitogen-activated protein kinase kinase 1 (Homo sapiens, UniProt Q02750); experiment: Inhibition of MAP2K1 in human HeLa cells lysate pre incubated for 15 mins followed by ADP acyl phosphate probe addition and measured after 10 mins by LC-MS/MS analysis; type: subcellular
[4] = biological target: Dual specificity mitogen-activated protein kinase kinase 6 (Homo sapiens, UniProt P52564); experiment: Inhibition of MAP2K6 in human HeLa cells lysate pre incubated for 15 mins followed by ADP acyl phosphate probe addition and measured after 10 mins by LC-MS/MS analysis; type: subcellular
[5] = biological target: Dual specificity mitogen-activated protein kinase kinase 7 (Homo sapiens, UniProt O14733); experiment: Inhibition of MAP2K7 in human HeLa cells lysate pre incubated for 15 mins followed by ADP acyl phosphate probe addition and measured after 10 mins by LC-MS/MS analysis; type: subcellular
[6] = biological target: T1, Serine/threonine-protein kinase D3 (Homo sapiens) (UniProt O94806); experiment: Inhibition of PKD3 in human HeLa cells lysate at 50 uM pre incubated for 15 mins followed by ADP acyl phosphate probe addition and measured after 10 mins by LC-MS/MS analysis relative to control; type: subcellular; details: time 25.0 min
T1 sequence (whole entry): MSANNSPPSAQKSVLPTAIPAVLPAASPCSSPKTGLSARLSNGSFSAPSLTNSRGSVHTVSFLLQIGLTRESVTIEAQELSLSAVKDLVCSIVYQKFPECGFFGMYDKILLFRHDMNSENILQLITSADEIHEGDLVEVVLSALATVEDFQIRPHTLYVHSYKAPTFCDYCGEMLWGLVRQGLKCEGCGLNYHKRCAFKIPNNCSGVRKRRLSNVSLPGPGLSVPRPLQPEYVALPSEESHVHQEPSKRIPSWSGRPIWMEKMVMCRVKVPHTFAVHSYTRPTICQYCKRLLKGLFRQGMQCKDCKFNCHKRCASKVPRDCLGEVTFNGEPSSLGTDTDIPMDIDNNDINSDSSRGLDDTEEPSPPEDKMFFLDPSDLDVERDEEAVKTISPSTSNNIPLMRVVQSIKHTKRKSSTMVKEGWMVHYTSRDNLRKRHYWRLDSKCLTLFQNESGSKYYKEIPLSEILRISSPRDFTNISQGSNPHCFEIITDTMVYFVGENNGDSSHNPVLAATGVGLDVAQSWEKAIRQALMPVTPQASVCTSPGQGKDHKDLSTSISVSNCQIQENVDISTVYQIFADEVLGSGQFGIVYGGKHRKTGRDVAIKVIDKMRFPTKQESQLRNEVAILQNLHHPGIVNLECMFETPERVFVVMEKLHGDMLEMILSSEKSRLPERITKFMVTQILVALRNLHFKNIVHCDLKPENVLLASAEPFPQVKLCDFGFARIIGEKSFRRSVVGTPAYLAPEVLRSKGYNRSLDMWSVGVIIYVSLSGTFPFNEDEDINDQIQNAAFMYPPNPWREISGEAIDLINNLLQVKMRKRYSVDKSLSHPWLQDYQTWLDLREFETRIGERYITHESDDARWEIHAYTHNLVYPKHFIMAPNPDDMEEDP

[7] = Inhibition of PCTAIRE2/3 in human HeLa cells lysate at 50 uM pre incubated for 15 mins followed by ADP acyl phosphate probe addition and measured after 10 mins by LC-MS/MS analysis relative to control; details: 25 min, condition cancer
[8] = biological target: Ribosomal protein S6 kinase alpha-1 (Homo sapiens, UniProt Q15418); experiment: Inhibition of RSK1 domain 2 in human HeLa cells lysate at 50 uM pre incubated for 15 mins followed by ATP acyl phosphate probe addition and measured after 10 mins by LC-MS/MS analysis relative to control; type: subcellular; details: time 25.0 min
[9] = biological target: Phosphatidylinositol 4-kinase beta (Homo sapiens, UniProt Q9UBF8); experiment: Inhibition of PIK4CB in human HeLa cells lysate at 10 uM pre incubated for 15 mins followed by ATP acyl phosphate probe addition and measured after 10 mins by LC-MS/MS analysis relative to control; type: subcellular; details: time 25.0 min
[10] = biological target: T2, Aurora kinase A (Homo sapiens) (UniProt O14965); experiment: Inhibition of AurA in human HeLa cells lysate at 10 uM pre incubated for 15 mins followed by ATP acyl phosphate probe addition and measured after 10 mins by LC-MS/MS analysis relative to control; type: subcellular; details: time 25.0 min
T2 sequence (whole entry): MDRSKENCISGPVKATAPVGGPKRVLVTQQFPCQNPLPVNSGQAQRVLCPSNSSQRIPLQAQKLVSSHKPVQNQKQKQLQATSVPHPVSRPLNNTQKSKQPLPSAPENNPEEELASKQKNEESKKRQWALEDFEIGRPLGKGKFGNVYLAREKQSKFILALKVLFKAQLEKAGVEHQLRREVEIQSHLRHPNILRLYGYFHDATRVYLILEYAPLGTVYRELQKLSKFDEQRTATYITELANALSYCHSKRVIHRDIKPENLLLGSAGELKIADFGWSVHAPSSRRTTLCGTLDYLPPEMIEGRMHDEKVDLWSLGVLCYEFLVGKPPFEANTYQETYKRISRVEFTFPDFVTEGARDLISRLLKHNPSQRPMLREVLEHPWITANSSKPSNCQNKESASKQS
How it was run: (§1)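 KiNativ-type profiling in HeLa lysate (5 mg/mL total protein). Lysate preincubated 15 min with inhibitor at 50, 10, 2, 0.8 or 0 μM, then ATP or ADP acylphosphate probe added (5 μM final) for 10 min. Reaction stopped with urea and analysed by targeted MS, using up to four fragment ions per kinase peptide-probe conjugate. % inhibition calculated against untreated lysate. Duplicate reactions.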

[11] = biological target: Serine/threonine-protein kinase Aurora (Homo sapiens, UniProt Q96GD4+Q9UQB9+O14965); experiment: Inhibition of AurA/AurB/AurC in human HeLa cells lysate at 10 uM pre incubated for 15 mins followed by ATP acyl phosphate probe addition and measured after 10 mins by LC-MS/MS analysis relative to control; type: subcellular; details: time 25.0 min; how it was run: as §1
[12] = biological target: RAC-alpha serine/threonine-protein kinase (Homo sapiens, UniProt P31749); experiment: Inhibition of AKT1 in human HeLa cells lysate at 2 uM pre incubated for 15 mins followed by ATP acyl phosphate probe addition and measured after 10 mins by LC-MS/MS analysis relative to control; type: subcellular; details: time 25.0 min
How it was run: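 HeLa cell lysates (5 mg/mL total protein) were preincubated with inhibitor at 0, 0.8, 2, 10 or 50 μM for 15 min. ATP or ADP acylphosphate probe was then added (5 μM final) for 10 min, and reactions were stopped with urea. Up to four fragment ions per kinase probe-peptide were quantified by targeted MS. % inhibition was taken relative to untreated lysate. Run in duplicate.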

[13] = Oral bioavailability in Sprague-Dawley rat at 2 mg/kg measured up to 8 hrs by LC-MS/MS analysis; type: ADME, organism-based; details: in vivo

Sequence of Phosphatidylinositol 4-kinase beta (Q9UBF8 2-816 limits assumed): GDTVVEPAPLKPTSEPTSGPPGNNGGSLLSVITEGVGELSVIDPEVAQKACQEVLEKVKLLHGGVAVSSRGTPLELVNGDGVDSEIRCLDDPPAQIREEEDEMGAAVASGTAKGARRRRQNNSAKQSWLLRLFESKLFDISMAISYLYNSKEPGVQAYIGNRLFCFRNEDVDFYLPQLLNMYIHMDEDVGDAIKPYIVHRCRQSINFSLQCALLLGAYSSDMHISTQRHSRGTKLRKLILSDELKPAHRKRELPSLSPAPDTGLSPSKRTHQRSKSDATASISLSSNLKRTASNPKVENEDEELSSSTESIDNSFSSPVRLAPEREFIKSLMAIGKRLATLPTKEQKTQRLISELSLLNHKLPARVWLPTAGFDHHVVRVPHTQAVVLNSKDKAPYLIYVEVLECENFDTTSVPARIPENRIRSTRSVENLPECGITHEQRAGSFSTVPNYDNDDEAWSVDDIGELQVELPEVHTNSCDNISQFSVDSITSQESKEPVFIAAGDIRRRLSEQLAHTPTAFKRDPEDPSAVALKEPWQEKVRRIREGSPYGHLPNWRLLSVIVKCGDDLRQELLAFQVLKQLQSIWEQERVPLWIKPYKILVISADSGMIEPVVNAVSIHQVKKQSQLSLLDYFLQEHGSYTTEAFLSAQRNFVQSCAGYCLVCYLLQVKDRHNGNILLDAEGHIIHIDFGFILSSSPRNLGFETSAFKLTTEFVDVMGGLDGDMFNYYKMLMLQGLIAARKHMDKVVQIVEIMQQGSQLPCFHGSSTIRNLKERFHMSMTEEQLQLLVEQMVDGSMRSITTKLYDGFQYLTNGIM
Sequence of Dual specificity mitogen-activated protein kinase kinase 1 (Q02750 whole entry): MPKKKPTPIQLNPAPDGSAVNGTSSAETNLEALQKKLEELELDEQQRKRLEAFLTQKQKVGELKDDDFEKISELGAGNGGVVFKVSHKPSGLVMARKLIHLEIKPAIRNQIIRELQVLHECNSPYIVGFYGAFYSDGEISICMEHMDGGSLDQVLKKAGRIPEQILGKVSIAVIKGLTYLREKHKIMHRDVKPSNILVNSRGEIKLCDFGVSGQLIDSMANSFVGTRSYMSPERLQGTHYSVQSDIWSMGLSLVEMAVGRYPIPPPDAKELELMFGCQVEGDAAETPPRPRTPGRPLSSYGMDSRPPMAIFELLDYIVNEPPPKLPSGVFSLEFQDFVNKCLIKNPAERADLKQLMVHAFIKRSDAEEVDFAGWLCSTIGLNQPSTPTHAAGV
Sequence of RAC-alpha serine/threonine-protein kinase (P31749 whole entry, the tested form may be a part): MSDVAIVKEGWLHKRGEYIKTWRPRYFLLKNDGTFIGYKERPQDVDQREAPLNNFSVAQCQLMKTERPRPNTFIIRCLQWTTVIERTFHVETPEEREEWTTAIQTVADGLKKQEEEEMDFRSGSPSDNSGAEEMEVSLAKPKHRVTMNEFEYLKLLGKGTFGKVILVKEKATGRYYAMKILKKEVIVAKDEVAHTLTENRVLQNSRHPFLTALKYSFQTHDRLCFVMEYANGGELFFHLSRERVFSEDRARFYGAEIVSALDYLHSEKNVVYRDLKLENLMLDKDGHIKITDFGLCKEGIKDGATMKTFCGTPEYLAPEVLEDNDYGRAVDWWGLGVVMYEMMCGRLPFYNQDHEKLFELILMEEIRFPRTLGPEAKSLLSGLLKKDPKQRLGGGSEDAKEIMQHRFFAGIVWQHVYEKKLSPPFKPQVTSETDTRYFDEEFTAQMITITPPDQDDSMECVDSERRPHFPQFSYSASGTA
Sequence of Tyrosine-protein kinase Fer (P16591 whole entry): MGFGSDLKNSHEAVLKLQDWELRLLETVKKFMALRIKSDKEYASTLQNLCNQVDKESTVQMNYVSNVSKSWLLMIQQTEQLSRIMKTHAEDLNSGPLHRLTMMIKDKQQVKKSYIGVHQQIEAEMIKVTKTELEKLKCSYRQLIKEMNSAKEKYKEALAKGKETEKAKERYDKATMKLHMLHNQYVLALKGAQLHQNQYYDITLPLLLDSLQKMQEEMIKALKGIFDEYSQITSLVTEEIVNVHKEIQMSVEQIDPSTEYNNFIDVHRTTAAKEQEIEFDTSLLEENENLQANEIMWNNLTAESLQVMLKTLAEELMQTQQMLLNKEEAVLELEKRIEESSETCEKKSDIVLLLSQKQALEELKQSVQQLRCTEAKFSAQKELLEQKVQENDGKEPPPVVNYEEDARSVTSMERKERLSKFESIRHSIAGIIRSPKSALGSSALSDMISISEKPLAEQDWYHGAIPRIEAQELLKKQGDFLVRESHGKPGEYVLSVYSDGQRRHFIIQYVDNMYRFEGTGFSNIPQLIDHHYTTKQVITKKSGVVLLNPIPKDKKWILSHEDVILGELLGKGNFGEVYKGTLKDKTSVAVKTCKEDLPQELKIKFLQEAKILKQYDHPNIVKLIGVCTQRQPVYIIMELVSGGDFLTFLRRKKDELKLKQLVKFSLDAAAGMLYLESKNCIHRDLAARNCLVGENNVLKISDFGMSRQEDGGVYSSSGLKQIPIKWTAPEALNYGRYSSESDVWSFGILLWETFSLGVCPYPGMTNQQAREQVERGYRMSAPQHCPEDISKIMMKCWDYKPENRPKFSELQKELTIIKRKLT
Sequence of Tyrosine-protein kinase CSK (P41240 whole entry): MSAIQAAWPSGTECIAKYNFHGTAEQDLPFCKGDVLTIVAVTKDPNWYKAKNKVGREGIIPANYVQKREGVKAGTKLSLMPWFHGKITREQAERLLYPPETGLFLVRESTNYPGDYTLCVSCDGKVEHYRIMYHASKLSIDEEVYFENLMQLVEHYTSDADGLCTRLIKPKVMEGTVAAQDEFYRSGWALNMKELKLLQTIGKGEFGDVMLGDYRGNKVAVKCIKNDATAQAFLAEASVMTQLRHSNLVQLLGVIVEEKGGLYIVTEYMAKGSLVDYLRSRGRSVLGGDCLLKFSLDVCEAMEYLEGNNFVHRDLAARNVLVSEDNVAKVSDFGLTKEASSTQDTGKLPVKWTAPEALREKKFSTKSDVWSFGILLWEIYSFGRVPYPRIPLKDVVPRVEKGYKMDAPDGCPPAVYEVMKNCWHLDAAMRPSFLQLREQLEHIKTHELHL
Sequence of Dual specificity mitogen-activated protein kinase kinase 6 (P52564 whole entry): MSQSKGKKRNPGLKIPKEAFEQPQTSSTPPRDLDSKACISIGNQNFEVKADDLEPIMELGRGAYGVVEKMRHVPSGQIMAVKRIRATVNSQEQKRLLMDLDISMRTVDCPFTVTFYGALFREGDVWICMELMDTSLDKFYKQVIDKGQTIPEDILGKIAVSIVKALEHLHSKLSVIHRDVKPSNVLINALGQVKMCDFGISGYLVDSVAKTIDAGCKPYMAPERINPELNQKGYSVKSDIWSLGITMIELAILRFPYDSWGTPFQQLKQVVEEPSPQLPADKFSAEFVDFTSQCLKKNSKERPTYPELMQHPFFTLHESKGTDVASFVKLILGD
Sequence of Serine/threonine-protein kinase Aurora (Q96GD4 whole entry, looked up, one chain of several): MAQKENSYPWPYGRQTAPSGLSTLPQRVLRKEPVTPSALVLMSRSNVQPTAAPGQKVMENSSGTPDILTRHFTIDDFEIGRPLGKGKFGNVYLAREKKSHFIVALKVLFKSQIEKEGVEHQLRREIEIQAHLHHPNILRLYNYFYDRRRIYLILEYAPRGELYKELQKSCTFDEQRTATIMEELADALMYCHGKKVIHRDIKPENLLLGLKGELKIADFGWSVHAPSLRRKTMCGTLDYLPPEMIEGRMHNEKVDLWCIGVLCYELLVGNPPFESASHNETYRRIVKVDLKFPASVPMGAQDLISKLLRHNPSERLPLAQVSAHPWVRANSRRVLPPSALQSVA
Sequence of Serine/threonine-protein kinase Aurora (Q9UQB9 whole entry, looked up, one chain of several): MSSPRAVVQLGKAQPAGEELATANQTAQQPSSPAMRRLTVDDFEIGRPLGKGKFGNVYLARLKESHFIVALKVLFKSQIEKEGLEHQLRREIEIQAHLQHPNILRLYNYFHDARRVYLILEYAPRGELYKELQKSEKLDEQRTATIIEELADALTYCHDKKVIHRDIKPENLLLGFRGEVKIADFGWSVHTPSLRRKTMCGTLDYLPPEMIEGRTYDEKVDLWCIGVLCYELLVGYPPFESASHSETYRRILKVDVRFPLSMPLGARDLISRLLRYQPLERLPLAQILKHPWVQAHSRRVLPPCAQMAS
Sequence of Ribosomal protein S6 kinase alpha-1 (Q15418 whole entry, the tested form may be a part): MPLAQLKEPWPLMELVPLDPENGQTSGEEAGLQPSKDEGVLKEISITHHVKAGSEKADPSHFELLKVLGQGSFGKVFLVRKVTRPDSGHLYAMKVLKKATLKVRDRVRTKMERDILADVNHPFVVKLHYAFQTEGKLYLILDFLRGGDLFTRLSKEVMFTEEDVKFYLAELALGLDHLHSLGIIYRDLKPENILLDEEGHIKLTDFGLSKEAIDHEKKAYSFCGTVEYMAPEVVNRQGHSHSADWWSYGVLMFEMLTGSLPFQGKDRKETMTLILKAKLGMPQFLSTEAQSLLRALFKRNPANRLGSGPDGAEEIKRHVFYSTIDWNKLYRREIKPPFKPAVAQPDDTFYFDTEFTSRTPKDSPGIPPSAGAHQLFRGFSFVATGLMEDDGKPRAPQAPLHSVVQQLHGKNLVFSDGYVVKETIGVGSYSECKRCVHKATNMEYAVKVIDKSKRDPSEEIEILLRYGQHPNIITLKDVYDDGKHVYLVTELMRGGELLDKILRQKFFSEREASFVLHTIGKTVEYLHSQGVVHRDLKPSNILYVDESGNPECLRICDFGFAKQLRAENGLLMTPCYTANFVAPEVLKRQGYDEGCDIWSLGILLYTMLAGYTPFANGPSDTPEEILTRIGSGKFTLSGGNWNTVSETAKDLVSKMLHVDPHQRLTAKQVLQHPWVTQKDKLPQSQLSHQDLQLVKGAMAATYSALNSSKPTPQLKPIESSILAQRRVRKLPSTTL

Question: With `CCOc1cc(N2CCC(O)CC2)ccc1Nc1ncc2c(n1)N(C)c1ccccc1C(=O)N2C` as the compound, how does the IC50 [1] read?
Answer: > 50 µM

Question: What about the IC50 [2] of the same compound?
Answer: > 50 µM

Question: And the IC50 [3]?
Answer: > 50 µM

Question: And the IC50 [4]?
Answer: > 50 µM

Question: What about the IC50 [5] of the same compound?
Answer: > 50 µM

Question: What about the inhibition [6] of the same compound?
Answer: -0.5%

Question: What about the inhibition at 50 µM [7] of the same compound?
Answer: -8.7%

Question: What about the inhibition [8] of the same compound?
Answer: 73.1%

Question: And the inhibition [9]?
Answer: 25.8%

Question: What about the inhibition [10] of the same compound?
Answer: 2.3%

Question: And the inhibition [11]?
Answer: -7.7%

Question: What about the inhibition [12] of the same compound?
Answer: -6.9%

Question: And the bioavailability [13]?
Answer: 69%
